The text below walks through data of ChEMBL document CHEMBL1154970, “Replacement of pyrazol-3-yl amine hinge binder with thiazol-2-yl amine: Discovery of potent and selective JAK2 inhibitors” (Bioorg Med Chem Lett, 2010).

Series [1] is described as follows: Intrinsic clearance in rat liver microsomes at 2 uM by LC-MS/MS. Type of series: ADME, Microsome. The method in brief: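 Rat liver microsomes incubated with compound at 2 μM initial concentration; time-dependent disappearance of parent measured by LC–MS/MS to give intrinsic clearance (μL/min/mg).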
Series [2] concerns BaF3. Description: Selectivity ratio of GI50 for mouse BA/F3 cells transfected with recombinant TEL-JAK3 kinase to GI50 for mouse BA/F3 cells transfected with recombinant TEL-JAK2 kinase. Type of series: functional, cell-based. The method in brief: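 Fold selectivity calculated as the TEL-JAK3 Ba/F3 GI50 divided by the TEL-JAK2 Ba/F3 GI50.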
In series [3] the target is T1, Tyrosine-protein kinase JAK2 (Homo sapiens, UniProt O60674). Put plainly: Inhibition of recombinant JAK2 kinase in presence of 5 mM ATP.
T1 sequence (O60674 whole entry, the tested form may be a part): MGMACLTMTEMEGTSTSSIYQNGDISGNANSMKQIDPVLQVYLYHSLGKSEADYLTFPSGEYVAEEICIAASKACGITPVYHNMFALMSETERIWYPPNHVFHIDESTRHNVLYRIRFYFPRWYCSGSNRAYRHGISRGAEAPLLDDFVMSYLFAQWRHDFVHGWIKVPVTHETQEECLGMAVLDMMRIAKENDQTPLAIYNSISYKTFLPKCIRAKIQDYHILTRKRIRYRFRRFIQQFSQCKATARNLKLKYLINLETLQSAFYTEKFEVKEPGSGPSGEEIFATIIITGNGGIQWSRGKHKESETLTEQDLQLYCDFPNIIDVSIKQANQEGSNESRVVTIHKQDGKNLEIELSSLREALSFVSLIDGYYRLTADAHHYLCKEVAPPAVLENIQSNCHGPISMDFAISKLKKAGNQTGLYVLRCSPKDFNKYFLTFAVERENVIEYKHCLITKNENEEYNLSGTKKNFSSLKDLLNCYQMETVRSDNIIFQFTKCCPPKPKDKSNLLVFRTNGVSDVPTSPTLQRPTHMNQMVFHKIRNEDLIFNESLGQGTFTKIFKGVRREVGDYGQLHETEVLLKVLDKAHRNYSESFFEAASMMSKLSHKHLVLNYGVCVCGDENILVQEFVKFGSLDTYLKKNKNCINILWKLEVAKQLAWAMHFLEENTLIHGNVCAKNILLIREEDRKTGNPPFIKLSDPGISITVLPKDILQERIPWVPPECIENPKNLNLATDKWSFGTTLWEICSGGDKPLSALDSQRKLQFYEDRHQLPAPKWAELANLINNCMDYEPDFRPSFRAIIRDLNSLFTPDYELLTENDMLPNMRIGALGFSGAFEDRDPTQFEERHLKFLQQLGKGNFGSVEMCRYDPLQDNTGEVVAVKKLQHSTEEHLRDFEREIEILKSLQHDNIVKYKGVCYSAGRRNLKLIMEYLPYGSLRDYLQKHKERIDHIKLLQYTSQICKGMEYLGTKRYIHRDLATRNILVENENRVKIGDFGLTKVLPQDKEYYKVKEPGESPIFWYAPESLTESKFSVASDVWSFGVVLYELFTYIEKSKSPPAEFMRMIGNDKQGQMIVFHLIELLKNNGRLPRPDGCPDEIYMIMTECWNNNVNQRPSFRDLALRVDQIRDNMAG
Series [4] can be described thus: Growth inhibition of mouse BA/F3 cells transfected with recombinant TEL-JAK2 kinase after 48 hrs by alamar blue assay. Type of series: functional, cell-based. As to conditions: BaF3, 48 h. The essentials: (§1)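 Proliferation of Ba/F3 cells transfected with TEL-JAK2 or TEL-JAK3 fusions; GI50 determined.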
A short description of series [5]: Growth inhibition of mouse BA/F3 cells transfected with recombinant TEL-JAK3 kinase after 48 hrs by alamar blue assay. Format: functional, cell-based, BaF3. The method in brief:
as §1

The target of series [6] is T1, Tyrosine-protein kinase JAK2. The conditions noted are these: BaF3; 10 mg/kg.
Series [7] is described as follows: Plasma concentration in nude mouse transplanted with recombinant TEL-JAK2 expressing BA/F3 cells at 10 mg/kg, po dosed on day 10 of transplantation measured after 6 hrs. Also on record: dose 10 mg/kg, route oral. Format: ADME, organism-based, BaF3. The method in brief: (§2)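 Female nude mice implanted intravenously with Ba/F3 TEL-JAK2 cells on day 0, then dosed orally once at 10 mg/kg on day 10. Total plasma drug concentration measured at 2 or 6 h post-dose by LC-MS on a C18 column, water/MeCN with 0.1% formic acid; n = 3 per time point.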

Series [8] is described as follows: Clearance in Han Wistar rat at 3 mg/kg, iv. Format: ADME, organism-based. Also on record: dose 3 mg/kg, route intravenous. As to conditions: in vivo.
Series [9] can be described thus: Plasma concentration in nude mouse transplanted with recombinant TEL-JAK2 expressing BA/F3 cells at 10 mg/kg, po dosed on day 10 of transplantation measured after 2 hrs. Format: ADME, organism-based, BaF3. More on the design: dose 10 mg/kg, route oral. The method in brief:
as §2

Series [10] in a line: Half life in Han Wistar rat at 3 mg/kg, iv. Format: ADME, organism-based. More on the design: dose 3 mg/kg, route intravenous. The conditions noted are these: in vivo.
In series [11] the target is T1, Tyrosine-protein kinase JAK2. Description: Inhibition of recombinant JAK2 kinase in presence of 5 mM ATP.
Series [12] deals with Voltage-gated inwardly rectifying potassium channel KCNH2 (Homo sapiens, UniProt Q12809).
Chain of Voltage-gated inwardly rectifying potassium channel KCNH2 (Q12809 whole entry): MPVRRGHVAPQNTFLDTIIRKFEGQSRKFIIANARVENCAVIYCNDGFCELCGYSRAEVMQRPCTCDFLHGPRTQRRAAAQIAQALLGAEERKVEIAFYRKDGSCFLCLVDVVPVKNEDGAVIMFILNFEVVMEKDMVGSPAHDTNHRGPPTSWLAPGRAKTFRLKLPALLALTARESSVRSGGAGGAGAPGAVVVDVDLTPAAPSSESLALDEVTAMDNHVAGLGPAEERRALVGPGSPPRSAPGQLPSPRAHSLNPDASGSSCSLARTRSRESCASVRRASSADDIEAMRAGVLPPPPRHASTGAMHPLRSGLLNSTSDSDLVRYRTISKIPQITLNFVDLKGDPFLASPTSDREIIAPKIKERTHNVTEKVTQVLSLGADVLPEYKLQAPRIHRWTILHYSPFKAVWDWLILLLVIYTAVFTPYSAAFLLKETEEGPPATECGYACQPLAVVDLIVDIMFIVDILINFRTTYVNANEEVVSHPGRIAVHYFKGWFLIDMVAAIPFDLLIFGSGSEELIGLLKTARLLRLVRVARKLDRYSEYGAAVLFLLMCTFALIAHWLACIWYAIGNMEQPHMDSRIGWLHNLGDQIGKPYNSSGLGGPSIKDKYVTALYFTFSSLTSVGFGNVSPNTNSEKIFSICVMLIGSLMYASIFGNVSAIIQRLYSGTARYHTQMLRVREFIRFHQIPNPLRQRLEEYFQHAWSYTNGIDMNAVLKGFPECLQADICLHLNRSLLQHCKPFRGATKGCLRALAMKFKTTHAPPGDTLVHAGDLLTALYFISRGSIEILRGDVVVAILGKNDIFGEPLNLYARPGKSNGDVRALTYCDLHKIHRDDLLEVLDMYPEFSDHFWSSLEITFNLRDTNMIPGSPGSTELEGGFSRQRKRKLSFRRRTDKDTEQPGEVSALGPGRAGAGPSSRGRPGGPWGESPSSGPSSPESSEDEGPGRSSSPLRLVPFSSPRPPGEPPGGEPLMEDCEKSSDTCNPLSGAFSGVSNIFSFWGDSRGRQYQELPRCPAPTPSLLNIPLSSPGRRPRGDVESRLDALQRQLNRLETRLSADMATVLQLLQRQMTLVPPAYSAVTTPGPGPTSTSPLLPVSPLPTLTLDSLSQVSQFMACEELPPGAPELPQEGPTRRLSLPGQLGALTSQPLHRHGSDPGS
Series [13] is described as follows: Volume of distribution at steady state in Han Wistar rat at 3 mg/kg, iv. More on the design: dose 3 mg/kg, route intravenous. As to conditions: in vivo, read-out: Vdss. Format: ADME, organism-based.
Series [14] is described as follows: Solubility of the compound. Format: physicochemical.
The target in series [15] is T1, Tyrosine-protein kinase JAK2. Description: Inhibition of recombinant JAK2 kinase in presence of ATP.
Setting [16] is: Mus musculus, BaF3, 48 h, read-out: GI50.

With `C[C@H](Nc1nc(Nc2ncc(C#N)s2)cc(N2CCOCC2)n1)c1ncc(F)cn1`, the microsomal CLint at 2 µM in series [1] came to 41 µL/min/mg. In addition, the RatioGI50 in series [2] came to 10; in series [3] it was 0.079. The GI50 was found to be 0.053 µM in series [4] and 0.52 µM in [5] (Mus musculus, BaF3, 48 h).
For the molecule `Cc1cnc(Nc2cc(N3CCOCC3)nc(N[C@@H](C)c3ncc(F)cn3)n2)s1`, in [6], the inhibition is more than 80%. Further, the concentration at 6 h in [7] amounted to 0.146 µg/mL. In series [8], this molecule had a clearance of 1.92 L/h/kg. In [1], this molecule gave a microsomal CLint at 2 µM of 84 µL/min/mg. In addition, in series [2], the RatioGI50 is 237. Further, the concentration at 2 h in series [9] turned out to be 0.715 µg/mL. The same molecule had a half-life in series [10] of 1.3 h. In addition, the IC50 in series [11] is 0.003 µM; in [12], more than 32 µM. Also, the Vd in series [13] worked out at 2.3 L/kg. For the same molecule, the GI50 in series [4] (read-out: GI50) is 0.005 µM; in [5] (setting [16]) it was 1.1 µM.
`Cc1cnc(Nc2cc(N3CCOCC3)nc(N[C@@H](C)c3ccc(F)cn3)n2)s1`: in series [7], the concentration at 6 h amounted to 0.055 µg/mL. Further, the clearance in series [8] was found to be 2.28 L/h/kg. In series [1], the microsomal CLint at 2 µM was more than 120 µL/min/mg. Also, the concentration at 2 h in [9] was 0.126 µg/mL. In [10], the half-life is 1.2 h. Moreover, the IC50 in series [12] came out at 12 µM. Moreover, the Vd in series [13] was 2.8 L/kg. Further, in [5] (Mus musculus, BaF3, 48 h), the GI50 is 1.2 µM.
Consider `Cc1cnc(Nc2cc(N3CCN(C)CC3)nc(N[C@@H](C)c3ccc(F)cn3)n2)s1`, for which, in [8], the clearance stood at 4.8 L/h/kg. The same molecule registered a microsomal CLint at 2 µM in series [1] of 220 µL/min/mg. The RatioGI50 in series [2] (Mus musculus, BaF3) was determined as 129. For the same molecule, in series [10], the half-life is 1.3 h. In addition, the results for the IC50 in series [11] and in series [12] were less than 0.003 µM and 13 µM, respectively. Also, in series [13], the Vd turned out to be 8.5 L/kg. Also, the GI50 in [4] was 0.005 µM; in series [5] it was 0.62.
For the molecule `COc1cc(Nc2ncc(C)s2)nc(N[C@@H](C)c2ncc(F)cn2)n1`, the intrinsic clearance (microsomal CLint) at 2 µM in series [1] was more than 100 µL/min/mg. Further, in series [2], the RatioGI50 is reported as 35. Also, the IC50 in series [11] is less than 0.003 µM; in series [12] it was more than 32 µM. Further, the values for the GI50 in [4] (read-out: GI50) and in [5] (setting [16]) were 0.042 µM and 1.5 µM, respectively.
`Cc1cnc(Nc2nc(N[C@@H](C)c3ncc(F)cn3)nc(N3CCOCC3)c2F)s1`: in series [7], the concentration at 6 h was 0.095 µg/mL. In addition, the concentration at 2 h in [9] amounted to 0.219 µg/mL.
Consider `C[C@H](Nc1nc(Nc2ncc(C#N)s2)cc(N2CCOCC2)n1)c1ccc(F)cn1`, for which the intrinsic metabolic clearance (microsomal CLint) at 2 µM in series [1] stood at 31 µL/min/mg. Further, in series [11], the half-inhibitory concentration (IC50) was less than 0.003 µM. Besides, the GI50 in series [4] worked out at 0.036 µM; in series [5] (Mus musculus, BaF3, 48 h), 0.17 µM.
`Cc1cnc(Nc2cncc(N[C@@H](C)c3ncc(F)cn3)n2)s1` returned a solubility in [14] of more than 1000 µM. Besides, the results for the IC50 in [15] and in [11] were 0.004 µM and 0.049 µM, respectively. The microsomal CLint at 2 µM in series [1] was 52 µL/min/mg.
In turn, `Cc1cc(Nc2cncc(N[C@@H](C)c3ncc(F)cn3)n2)n[nH]1` had a solubility in [14] of more than 1000 µM. Also, the IC50 in series [15] is less than 0.003 µM. This molecule yielded a clearance in series [8] of 0.84 L/h/kg. In addition, in series [1], the microsomal CLint at 2 µM was less than 4 µL/min/mg. Moreover, the half-life in series [10] was 1.4 h. Moreover, in [13], the Vd was 1.1 L/kg.
